The values that follow come from ChEMBL document CHEMBL1140547, “Potent oxindole based human beta3 adrenergic receptor agonists” (Bioorg Med Chem Lett, 2007).

The target of data set [1] is T1, Beta-3 adrenergic receptor (Homo sapiens, UniProt P13945). The data set is described as follows: Agonist activity at human beta-3 adrenergic receptor expressed in CHO cells assessed as cAMP level relative to isoproterenol. The data set is classed as functional, cell-based. The method in brief: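 CHO cells expressing human β3 adrenergic receptor; agonism read out as cAMP level. Intrinsic activity taken as the compound's maximal response expressed as percentage of the maximal response to isoproterenol at […]; n = 3.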
Target sequence in this assay (P13945 whole entry, looked up): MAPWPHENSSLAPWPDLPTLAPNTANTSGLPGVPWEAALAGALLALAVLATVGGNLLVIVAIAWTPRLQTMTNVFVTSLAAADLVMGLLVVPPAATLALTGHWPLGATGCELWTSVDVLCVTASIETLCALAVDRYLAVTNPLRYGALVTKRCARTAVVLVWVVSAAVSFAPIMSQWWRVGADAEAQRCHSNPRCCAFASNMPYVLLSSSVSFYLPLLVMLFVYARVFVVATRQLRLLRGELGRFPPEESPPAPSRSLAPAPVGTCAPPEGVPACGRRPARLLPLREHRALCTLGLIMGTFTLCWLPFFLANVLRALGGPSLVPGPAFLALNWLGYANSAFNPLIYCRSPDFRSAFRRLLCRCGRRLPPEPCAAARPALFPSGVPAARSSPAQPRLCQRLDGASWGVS

Data set [2] concerns the target T1, Beta-3 adrenergic receptor. The data set is described as follows: Agonist activity at human beta-3 adrenergic receptor expressed in CHO cells assessed as cAMP level. The format is functional, cell-based. The method in brief:
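cAMP accumulation measured in CHO cells expressing the human β receptor. Intrinsic activity is the compound's maximal response as a percentage of the maximal isoproterenol response.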
Target sequence in this assay (P13945 whole entry): as the sequence (P13945 whole entry, looked up) above

The target of data set [3] is Beta-2 adrenergic receptor (Homo sapiens, UniProt P07550). Nature of the data set: Agonist activity at human beta-2 adrenergic receptor expressed in CHO cells assessed as cAMP level. The format is functional, cell-based.
In data set [4] the target is Beta-1 adrenergic receptor (Homo sapiens, UniProt P08588). The data set is described as follows: Agonist activity at human beta-1 adrenergic receptor expressed in CHO cells assessed as cAMP level. The data set is classed as functional, cell-based.
For data set [5], the system named is Cardiac atrium. Nature of the data set: Effect on rat atrial tachycardia assessed as increase in heart rate. The data set is classed as functional. The method, boiled down:
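Isolated rat atria were used to score tachycardia. The value is the maximal response, or the response at a single fixed high agonist level when no maximum was reached.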

Data set [6] has as its system Rattus norvegicus. Nature of the data set: Reduction in respiratory quotient in diet induced obese Long Evans rat at 10 mg/kg, po after 20 hrs relative to control. The arrangement: scale not given: the % may be the effect or the level left. The data set is classed as functional. The method, boiled down:
(§1)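 Diet-induced obese Long Evans rats received one oral dose (1 or 10 mg/kg) or vehicle. Indirect calorimetry tracked respiratory quotient over 24 h. RQ reduction and energy expenditure increase were expressed as % versus vehicle over 20 h. Food consumption was recorded in g. Statistical significance was assessed against vehicle.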

For data set [7], the system named is Rattus norvegicus. Nature of the data set: Increase in energy expenditure in diet induced obese Long Evans rat at 10 mg/kg, po after 20 hrs relative to control. The data set is classed as functional. The method, boiled down: as §1
For data set [8], the system named is Rattus norvegicus. The data set is described as follows: Effect on food consumption in diet induced obese Long Evans rat at 10 mg/kg, po. The format is functional. The method, boiled down: as §1
The subject of data set [9] is Rattus norvegicus. The data set is described as follows: Reduction in respiratory quotient in diet induced obese Long Evans rat at 1 mg/kg, po after 20 hrs relative to control. The data set is classed as functional. Further details: scale not given: the % may be the effect or the level left. The method, boiled down:
as §1

The test system of data set [10] is Rattus norvegicus. The data set is described as follows: Increase in energy expenditure in diet induced obese Long Evans rat at 1 mg/kg, po after 20 hrs relative to control. The format is functional. The method in brief:
as §1

Data set [11] deals with Rattus norvegicus. Nature of the data set: Effect on food consumption in diet induced obese Long Evans rat at 1 mg/kg, po. The data set is classed as functional. The method, boiled down:
as §1

Data set [12] is described as follows: Oral bioavailability in rat […]. The data set is classed as ADME, organism-based. The settings on record: in vivo.
In data set [13] the target is Beta-3 adrenergic receptor (Rattus norvegicus, UniProt P26255). The data set is described as follows: Agonist activity at rat beta-3 adrenergic receptor. The data set is classed as functional.
The nature of data set [14]: Oral bioavailability in F344 rat. To be noted: in vivo.

The structures appear in SMILES notation.

Beta-2 adrenergic receptor, sequence (P07550 whole entry): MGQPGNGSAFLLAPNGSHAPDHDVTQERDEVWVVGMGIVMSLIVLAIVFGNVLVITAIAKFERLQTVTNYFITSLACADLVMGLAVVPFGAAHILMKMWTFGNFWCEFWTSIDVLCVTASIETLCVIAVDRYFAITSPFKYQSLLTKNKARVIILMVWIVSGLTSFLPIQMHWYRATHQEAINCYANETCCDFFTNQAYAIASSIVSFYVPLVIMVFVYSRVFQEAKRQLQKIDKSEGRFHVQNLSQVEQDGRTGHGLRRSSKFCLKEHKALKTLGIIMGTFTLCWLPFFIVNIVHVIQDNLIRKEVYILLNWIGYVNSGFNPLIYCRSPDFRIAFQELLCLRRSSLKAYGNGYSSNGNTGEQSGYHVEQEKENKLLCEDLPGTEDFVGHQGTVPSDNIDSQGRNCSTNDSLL
Beta-1 adrenergic receptor, sequence (P08588 whole entry): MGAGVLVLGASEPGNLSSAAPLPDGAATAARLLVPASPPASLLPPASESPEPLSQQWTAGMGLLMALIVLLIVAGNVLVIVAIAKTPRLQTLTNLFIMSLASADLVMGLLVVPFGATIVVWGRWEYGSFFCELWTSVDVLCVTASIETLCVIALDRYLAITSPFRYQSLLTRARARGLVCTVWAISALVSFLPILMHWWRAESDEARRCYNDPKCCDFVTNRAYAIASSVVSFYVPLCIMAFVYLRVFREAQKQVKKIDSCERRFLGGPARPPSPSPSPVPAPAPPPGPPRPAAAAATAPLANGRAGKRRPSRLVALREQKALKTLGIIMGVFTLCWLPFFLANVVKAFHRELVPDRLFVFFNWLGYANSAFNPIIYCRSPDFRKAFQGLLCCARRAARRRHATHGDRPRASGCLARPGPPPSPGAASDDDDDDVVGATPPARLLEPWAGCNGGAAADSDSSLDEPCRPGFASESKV
Beta-3 adrenergic receptor (Rattus norvegicus, UniProt P26255), sequence (P26255 whole entry): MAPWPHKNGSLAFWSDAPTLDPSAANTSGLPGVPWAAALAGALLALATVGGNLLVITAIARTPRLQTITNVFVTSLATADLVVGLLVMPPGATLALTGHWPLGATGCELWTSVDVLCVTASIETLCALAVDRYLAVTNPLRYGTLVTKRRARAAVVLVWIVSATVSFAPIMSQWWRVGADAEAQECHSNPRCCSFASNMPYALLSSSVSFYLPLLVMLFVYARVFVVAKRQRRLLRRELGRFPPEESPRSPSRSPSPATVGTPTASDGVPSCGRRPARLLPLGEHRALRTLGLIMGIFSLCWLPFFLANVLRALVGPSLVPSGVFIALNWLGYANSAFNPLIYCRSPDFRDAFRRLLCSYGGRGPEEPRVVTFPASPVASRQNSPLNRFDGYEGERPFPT

With `CC(C)(Cc1ccc(Oc2ccc(C(N)=O)cn2)cc1)NC[C@H](O)COc1cccc2c1C(Cc1ccccc1)C(=O)N2` (stereo not given in full), the Emax in [1] is 15.6%. In addition, the EC50 in data set [2] is 12.3 nM; in [3], more than 10000 nM; in data set [4], more than 10000 nM.

As to `CC(C)(Cc1ccc(Oc2ccc(C(N)=O)cn2)cc1)NC[C@H](O)COc1cccc2c1C(Cc1ccccc1)(Cc1ccccc1)C(=O)N2`, in data set [1], the Emax came to 48.5%. Moreover, the EC50 in [2] is 268 nM; in data set [3], more than 10000 nM; in data set [4], more than 10000 nM.

As to `CC(C)(Cc1ccc(Oc2ccc(C(N)=O)cn2)cc1)NC[C@H](O)COc1cccc2c1C1(CCC1)C(=O)N2`, the maximal effect (Emax) in [1] came out at 71.2%. Also, the figures for the EC50 in [2], in data set [3] and in data set [4] were 17.6 nM, more than 10000 nM and more than 10000 nM, respectively. Further, the Activity in data set [5] was determined as 14.8%.

Consider `CC(C)(Cc1ccc(Oc2ccc(C(N)=O)cn2)cc1)NC[C@H](O)COc1cccc2c1C(C)(C)C(=O)N2`, for which the Emax in data set [1] is 67.9%. The EC50 in data set [2] is 5.2 nM; in [3], more than 10000 nM; in data set [4], more than 10000 nM; in [13] it was 6.5 nM. Also, the Activity is listed as 9.7% in data set [5]; 45% in data set [6]; 14% in data set [7]; 11.8 g in data set [8]; 31% in [9]; 8% in [10]. For the same compound, the Activity in data set [11] was 13.7 g. Also, the bioavailability in data set [12] and in data set [14] was 10% throughout.

On to `CC(C)(Cc1ccc(Oc2ccc(C(N)=O)cn2)cc1)NC[C@H](O)COc1cccc2c1C1(CCCCC1)C(=O)N2`, for which the Emax in [1] stood at 41%. The EC50 in data set [2] was 8.3 nM; in [3] it was more than 10000 nM; in [4], more than 10000 nM. Moreover, the Activity in [5] is reported as 16%.

For the compound `CC(C)(Cc1ccc(Oc2ccc(C(N)=O)cn2)cc1)NC[C@H](O)COc1cccc2c1C1(CC1)C(=O)N2`, the Emax in data set [1] was found to be 76.8%. Further, the figures for the EC50 in data set [2], in [3] and in data set [4] were 6.6 nM, 35.2 nM and 58.3 nM, respectively. Moreover, in data set [5], the Activity turned out to be 13.2%.

As to `CCC1(CC)C(=O)Nc2cccc(OC[C@@H](O)CNC(C)(C)Cc3ccc(Oc4ccc(C(N)=O)cn4)cc3)c21`, the Emax in [1] amounted to 14.2%. Further, the EC50 in data set [2] was 2.7 nM; in data set [3], more than 10000 nM; in [4], more than 10000 nM. In addition, the Activity in data set [5] was determined as 2%.

Take `CC(C)CC1C(=O)Nc2cccc(OC[C@@H](O)CNC(C)(C)Cc3ccc(Oc4ccc(C(N)=O)cn4)cc3)c21` (stereo not given in full): the Emax in data set [1] came to 49.4%. Also, the EC50 was 14 nM in data set [2], more than 10000 nM in [3] and more than 10000 nM in data set [4].

In the case of `CC(C)(Cc1ccc(Oc2ccc(C(N)=O)cn2)cc1)NC[C@H](O)COc1cccc2c1CC(=O)N2`, in data set [1], the Emax is 50.5%. Besides, the values for the EC50 in [2], in data set [3] and in data set [4] were 24.4 nM, more than 10000 nM and more than 10000 nM, respectively. For the same compound, in data set [5], the Activity is 19.5%.

Consider `CC(C)C1C(=O)Nc2cccc(OC[C@@H](O)CNC(C)(C)Cc3ccc(Oc4ccc(C(N)=O)cn4)cc3)c21` (stereo not given in full), for which the Emax in data set [1] was 41.7%. For the same compound, the EC50 in data set [2] is 13.9 nM; in [3], more than 10000 nM; in data set [4], more than 10000 nM.

For `CC1C(=O)Nc2cccc(OC[C@@H](O)CNC(C)(C)Cc3ccc(Oc4ccc(C(N)=O)cn4)cc3)c21` (stereo not given in full), the Emax in [1] was 72.6%. Also, the EC50 is 12 nM in [2], more than 10000 nM in data set [3] and more than 10000 nM in data set [4]. Moreover, the Activity in data set [5] was found to be 10.4%.

As for `CC(C)(Cc1ccc(Oc2ccc(C(N)=O)cn2)cc1)NC[C@H](O)COc1cccc2c1C1(CCCC1)C(=O)N2`, in data set [1], the Emax stood at 66.3%. Moreover, the EC50 in data set [2] was 10.6 nM; in data set [3], more than 10000 nM; in data set [4], more than 10000 nM. In addition, the Activity in data set [5] is 8.6%.
